Experimental data from ChEMBL document CHEMBL1154198, “Chemical genetics of Plasmodium falciparum” (Nature, 2010).

Tests used:
Plasmodium falciparum [1] = test: ST_JUDE: Plasmodium falciparum 3D7 EC50 (uM) as measured by SYBR green dye; type: functional, organism-based
Plasmodium falciparum [2] = test: ST_JUDE: Plasmodium falciparum K1 EC50 (uM) as measured by SYBR green dye; type: functional, organism-based
Plasmodium falciparum [3] = test: ST_JUDE: Cytotoxicity against Plasmodium falciparum 3D7; type: functional, organism-based
Procedure, shortened: (§1)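 Asexual P. falciparum grown in human erythrocytes, exposed to compounds for 72 h, and growth read as the DNA quantity in treated versus control cultures. Dose-response run at 12 concentrations from 10 μM to 5 nM.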

Plasmodium falciparum [4] = test: ST_JUDE: Cytotoxicity against Plasmodium falciparum K1; type: functional, organism-based; procedure, shortened: as §1
Plasmodium falciparum [5] = test: ST_JUDE: Cytotoxicity against Plasmodium falciparum V1/S; type: functional, organism-based
Toxoplasma gondii = test: ST_JUDE: Growth inhibition of to Toxoplasma gondii, in human U-2OS cells, as measured by luciferase.; type: functional, organism-based; details: RH, U2OS
Procedure, shortened: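 T. gondii parasites engineered to express luciferase; drug sensitivity read by luminescence.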

Trypanosoma brucei = test: ST_JUDE: Cytotoxicity using luciferase to measure ATP as an indicator of the viability of Trypanosoma brucei; type: functional, organism-based
Leishmania major = test: ST_JUDE: Cytotoxicity using Alamar Blue to measure viability of Leishmania major; type: functional, organism-based
Procedure, shortened: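 L. major promastigotes; drug susceptibility read with Alamar Blue.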

[6] = ST_JUDE: Cytotoxicity using luciferase to measure ATP as an indicator of the viability of human foreskin fibroblast cells (BJ); type: toxicity, cell-based
[7] = ST_JUDE: Cytotoxicity using luciferase to measure ATP as an indicator of the viability of human epithelial hepatocellular carcinoma cells (HepG2); type: toxicity, cell-based
[8] = ST_JUDE: Cytotoxicity using luciferase to measure ATP as an indicator of the viability of human epithelial embryonic kidney cells (HEK293); type: toxicity, cell-based
[9] = ST_JUDE: Cytotoxicity using luciferase to measure ATP as an indicator of the viability of human Burkitt''s lymphoma lymphoblast cells (Raji); type: toxicity, cell-based
Plasmodium falciparum [10] = test: ST_JUDE: Cytotoxicity against Plasmodium falciparum Dd2; type: functional, organism-based
Plasmodium falciparum [11] = test: ST_JUDE: Cytotoxicity against Plasmodium falciparum W2; type: functional, organism-based
Plasmodium falciparum [12] = test: ST_JUDE: Cytotoxicity against Plasmodium falciparum SB-A6; type: functional, organism-based
Plasmodium falciparum [13] = test: ST_JUDE: Cytotoxicity against Plasmodium falciparum D10 transfected with yeast DHOD; type: functional, organism-based

Row | Compound | EC50 (Plasmodium falciparum [1]) [nM] | EC50 (Plasmodium falciparum [2]) [nM] | EC50 (Plasmodium falciparum [3]) [nM] | EC50 (Plasmodium falciparum [4]) [nM] | EC50 (Plasmodium falciparum [5]) [nM] | EC50 (Toxoplasma gondii) [nM] | EC50 (Trypanosoma brucei) [nM] | EC50 (Leishmania major) [nM] | EC50 [6] [nM] | EC50 [7] [nM] | EC50 [8] [nM] | EC50 [9] [nM] | EC50 (Plasmodium falciparum [10]) [nM] | EC50 (Plasmodium falciparum [11]) [nM] | EC50 (Plasmodium falciparum [12]) [nM] | EC50 (Plasmodium falciparum [13]) [nM]
1 | Oc1ccc(Cl)cc1CN1CCN(c2cccc(C(F)(F)F)c2)CC1 | 2370 | 886 | 1570 | 476 | 855 | > 19400 | > 33900 | > 15100 | > 35300 | > 35300 | > 35300 | > 35300 | 1550 | > 9070 | 2130 | 1650
2 | Cc1ccccc1/N=C1\C=C(NS(=O)(=O)c2ccc(F)cc2)c2ccccc2C1=O | 497 | 182 | 221 | 98.1 | 114 | > 19100 | 946 | > 14900 | 5880 | 6130 | 6290 | 3140 | 435 | 216 | 303 | 161
3 | COC(=O)C1=CNC=C(C(=O)OC)C1c1ccc(Cl)c(Cl)c1 | 843 | 1670 | 772 | 1360 | 1780 | > 25100 | 17100 | > 19600 | > 45800 | > 45800 | > 45800 | > 45800 | 780 | 900 | > 11800 | > 11800
4 | COC(=O)c1ccc(NC(=O)C2c3ccccc3C(=O)N(CC(C)C)C2c2cccs2)cc1 (stereo not drawn) | 998 | 1220 | 1160 | 1520 | 1730 | > 21200 | 2330 | > 16600 | > 38700 | > 38700 | > 38700 | > 38700 | 1250 | > 9940 | 2260 | 1360
5 | CCN(CC)CCn1c(=N)n(CC(O)c2ccc(Cl)c(Cl)c2)c2ccccc21 (stereo not drawn) | 907 | 761 | 804 | 1030 | 1110 | 9010 | 4960 | > 18400 | > 43100 | 7180 | 30700 | > 43100 | 480 | 722 | 1070 | 842
6 | CCCO/C(O)=C1\C(C)=NC2=C(C(=O)CC(c3ccc(OC)cc3)C2)C1c1ccc([N+](=O)[O-])cc1 (stereo not drawn) | 653 | 1080 | 3000 | 1080 | 1480 | > 24800 | 6940 | > 19400 | > 45200 | > 45200 | > 45200 | > 45200 | 1600 | > 11600 | 1030 | 1530
7 | COc1ccc(Nc2cc(C)nc(Nc3ccc(NS(=O)(=O)c4ccc(OC)cc4)cc3)n2)cc1 | 743 | > 15000 | 1030 | > 12900 | > 12900 | > 27600 | 5790 | 175 | > 50300 | 17400 | 30600 | 14300 | 1230 | > 12900 | 546 | 1690

Now those with a lower EC50 (Plasmodium falciparum [1]), led by results:

Row | EC50 (Plasmodium falciparum [1]) [nM] | EC50 (Plasmodium falciparum [2]) [nM] | Compound | EC50 (Plasmodium falciparum [3]) [nM] | EC50 (Plasmodium falciparum [4]) [nM] | EC50 (Plasmodium falciparum [5]) [nM] | EC50 (Toxoplasma gondii) [nM] | EC50 (Trypanosoma brucei) [nM] | EC50 (Leishmania major) [nM] | EC50 [6] [nM] | EC50 [7] [nM] | EC50 [8] [nM] | EC50 [9] [nM] | EC50 (Plasmodium falciparum [10]) [nM] | EC50 (Plasmodium falciparum [11]) [nM] | EC50 (Plasmodium falciparum [12]) [nM] | EC50 (Plasmodium falciparum [13]) [nM]
8 | 285 | 368 | CCc1nc2nc(C)cc(Nc3ccc(I)cc3)n2n1 | 347 | 641 | 1160 | > 21600 | > 37800 | > 16900 | > 39500 | > 39500 | > 39500 | > 39500 | 456 | 595 | > 10100 | > 10100
9 | 184 | 85.7 | Cc1ccc2c(c1)C=C/C(=C\c1sc3ccccc3[n+]1C)N2C | 144 | 152 | 147 | 3950 | 175 | 1.2 | 7950 | 2250 | 6530 | 740 | 204 | 15.4 | 322 | 192
10 | 457 | 106 | CCOC(=O)C1(Cc2ccc(Cl)cc2)CCN(Cc2ccccc2O)CC1 | 2000 | 194 | 327 | > 31200 | 12300 | > 24400 | > 56900 | > 56900 | > 56900 | > 56900 | 445 | 548 | 549 | 559
11 | 270 | 140 | CC(C)NCC(O)Cn1c2ccc(Cl)cc2c2cc(Cl)ccc21 (stereo not drawn) | 1800 | 477 | 4840 | > 22800 | 861 | > 17800 | > 41600 | 7620 | 17700 | 20900 | 238 | 122 | 656 | 626
12 | 276 | 125 | CCCO/C(O)=C1\C(C)=NC2=C(C(=O)CC(c3ccc(OC)c(OC)c3)C2)C1c1ccccc1OC (stereo not drawn) | 385 | 328 | 392 | 16100 | 10400 | > 20100 | > 47000 | > 47000 | > 47000 | > 47000 | 416 | 290 | 288 | 414
13 | 61.3 | 24 | CCCO/C(O)=C1\C(C)=NC2=C(C(=O)CC(c3ccc(OC)c(OC)c3)C2)C1c1ccc(F)cc1 (stereo not drawn) | 96.4 | 121 | 155 | > 19900 | 5920 | > 15600 | > 36300 | > 36300 | > 36300 | > 36300 | 95.2 | 56.6 | 60.3 | 58
